Assay outcomes (PubChem BioAssay)
RanGTP-Impb inh: inhibitors of RanGTP-importin-beta interaction, primary screen, biochemical, FRET, CFP-Ran, YFP-importin-beta, homogeneous | cell-free CFP-Ran/YFP-importin-beta FRET ratio | inhibition, % (no concentration beside the values) | 300,000 compounds, 1.1% hits | AID 2216;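 active = more than half of the replicate wells show a fall in the fluorescence ratio signal beyond about 16%, limit read from the data, passing the limit was not always enough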
PHOSPHO1 inh: inhibitors of human PHOSPHO1 phosphatase | Q8TCT1 | recombinant PHOSPHO1, absorbance phosphatase assay | inhibition, % at 13.3 µM | 290,000 compounds, 1.1% hits | AID 1565; in the data active = inhibition above about 60%
Runt-SMMHC FRET: blocks binding of human RUNX1 Runt domain to CBFb-SMMHC; 220,000 compounds, 0.74% hits; Cerulean-Runt/Venus-CBFb-SMMHC FRET ratio 530/480, 1 h; inhibition, % at 20 µM; Q01196+Q13951; AID 1434;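 active = mean inhibition across duplicate retests at 20 µM reaching about 50%, limit read from the data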;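 note: inhibitors lower the FRET ratio by blocking Runt binding to CBFb-SMMHC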
Target sequence (Q01196 whole entry, looked up, the tested form may be a part): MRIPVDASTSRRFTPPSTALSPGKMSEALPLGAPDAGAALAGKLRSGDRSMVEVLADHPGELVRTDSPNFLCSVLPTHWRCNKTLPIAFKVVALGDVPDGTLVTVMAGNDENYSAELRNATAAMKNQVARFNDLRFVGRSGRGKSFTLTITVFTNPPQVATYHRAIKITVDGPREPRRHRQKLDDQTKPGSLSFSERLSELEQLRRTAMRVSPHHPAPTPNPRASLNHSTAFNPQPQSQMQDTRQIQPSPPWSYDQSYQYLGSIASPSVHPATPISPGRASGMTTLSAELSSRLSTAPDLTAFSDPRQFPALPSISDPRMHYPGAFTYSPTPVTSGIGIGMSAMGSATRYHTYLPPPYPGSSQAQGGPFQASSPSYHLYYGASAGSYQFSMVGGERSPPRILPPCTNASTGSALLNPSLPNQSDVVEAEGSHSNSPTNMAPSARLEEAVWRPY
Target sequence (Q13951 whole entry, looked up, the tested form may be a part): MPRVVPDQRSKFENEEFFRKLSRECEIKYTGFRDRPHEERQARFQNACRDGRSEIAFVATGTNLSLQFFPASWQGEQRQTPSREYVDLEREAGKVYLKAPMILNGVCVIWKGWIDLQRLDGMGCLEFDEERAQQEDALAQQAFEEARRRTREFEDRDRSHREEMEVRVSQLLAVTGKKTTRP
Efa HMGR inh: E. faecalis class II HMG-CoA reductase inhibition; purified E. faecalis HMGR, NADPH absorbance 340 nm kinetic; inhibition, % at 10 µM; 190,000 compounds, 0.41% hits; AID 1066;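 active = inhibition above a set limit, the median over all tested compounds plus 3 SD, cut at about 9.5% in these data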;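 note: enzyme runs in reverse so mevalonate oxidation gives rising NADPH absorbance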
Runt-CBFb FRET: Runt domain-CBFb interaction inhibition | Q01196+Q13951 | 220,000 compounds, 0.46% hits | AID 1496 | Cerulean-Runt/Venus-CBFb FRET ratio 530/480, 1 h | inhibition, % at 20 µM;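 active = inhibition over about 50% at 20 µM in the single-dose screen, limit read from the data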
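Assay system: Cerulean-Runt domain / Medium: Tris 50 mM pH 7.5, KCl, K2SO4, 0.01% BSA / Timing: protein complex preformed 1 h, compound exposure 1 h, room temperature, dark / Measured by: FRET, excitation 422 nm, emission at 530 and 480 nm / Evaluation: loss of energy transfer signal / Control set: 5 µM unlabeled CBFb as full-inhibition high control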
Wee1 degr inh: human Wee1 degradation inhibition, primary screen | reporter increase, % at 5 µM | 220,000 compounds, 1.2% hits | P30291 | HeLa Luc-Wee1K328M stability, luciferase luminescence; 100% = proteasome inhibitor MG132 effect | AID 1321;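 active = activation above the mean of all tested compounds plus 3 SD, set per screening run, cut at about 8.8% in these data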;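 note: cells exposed to compound for 20 h before luminescence read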
YIC FRET counter: counter-screen: alters YIC FRET probe signal. IC50, µM. shares compounds with RanGTP-Impb inh. 1,000 compounds, 40% hits. AID 435026. Purified YIC probe, intramolecular FRET ratio YFP/CFP;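 active = fitted half-maximal inhibitory concentration no more than tenfold above the top dose tested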
Hits are given with their value; – = inactive; ? = inconclusive; · = not tested or not shown. Compounds with a hit are over-represented: about 3.4% of the library has one in this group of screens.

SMILES | RanGTP-Impb inh | PHOSPHO1 inh | Runt-SMMHC FRET | Efa HMGR inh | Runt-CBFb FRET | Wee1 degr inh | YIC FRET counter
COc1ccccc1/C=C/c1nc(C#N)c(N(C)C)o1 | 28 | – | · | · | · | · | 13
c1c2c(cc3sc(N4CCOCC4)nc13)OCCO2 | 23 | – | – | – | – | – | –
CC1CCCCC12NC(=O)N(CC(=O)c1ccc[nH]1)C2=O (centres undefined) | – | – | – | – | – | – | ·
O=S(=O)(Cc1ccccc1Cl)NCc1ccccc1 | – | – | – | – | – | – | ·
Cc1ccc2c(c1)c1n[nH]c(=S)nc1n2CCc1ccccc1 | – | – | · | · | · | · | ·
Cc1cc(NC(=O)c2sc3ccccc3c2O)no1 | 17 | – | · | · | · | · | ?
CCOC(=O)N1CCC(NC(=O)c2ccc3c(c2)N(Cc2ccc(C)cc2)CCS3)CC1 | – | – | – | – | – | – | ·
CCOC(=O)/C=C1\SCC(=O)N1CC(=O)c1ccc[nH]1 | 21 | – | – | – | · | – | –
Cc1ccc(S(=O)(=O)CNC(=O)c2ccccc2)cc1 | – | – | – | – | – | – | ·
CCN1CCN(c2cc(=O)n(Cc3ccc(F)cc3)c(=O)[nH]2)CC1 | 29 | – | – | – | – | – | –
Cn1cc(Cl)c(C(=O)NNC(=S)NCc2ccco2)n1 | – | – | – | – | – | – | ·
Cc1ccc(CNC(=O)c2cccnc2)cc1 | 21 | · | · | · | · | · | –
CCOC(=O)c1ccc2[nH]cc(C(C)=O)c(=O)c2c1 | 21 | – | – | – | – | – | 14
Cc1cccc(NC(=O)c2cc3c(s2)-c2c(C)cccc2OC3)n1 | 30 | – | – | · | – | – | 7.3
Cc1ccc(NC(=O)COC(=O)Cc2ccsc2)c(C)c1 | 19 | – | – | – | – | – | –
CC(=O)O/N=C/c1c(Cl)n(C)c2ccccc12 | 48 | – | – | – | – | – | –
COc1cnc(-c2cccc(C(F)(F)F)c2)[nH]c1=O | – | – | – | – | – | – | ·
CCn1c(=O)cc(N2CCCCC2)[nH]c1=O | 23 | – | – | – | – | – | –
Cc1cc(NC(=O)c2c(F)c(F)c(F)c(F)c2F)no1 | 23 | – | – | – | – | – | –
COc1ccc(-n2c(C)cc(/C=C3\SC(=S)NC3=O)c2C)cc1 | – | – | – | – | – | – | ·
CCN1C(=O)C2(C(C#N)=C(N)Oc3n[nH]c(C(C)C)c32)c2ccccc21 (centres undefined) | 26 | – | – | – | – | – | –
O=C(c1ccc(-n2ccnc2)cc1)N1CCCC(CO)(Cc2cccc(Cl)c2)C1 (centres undefined) | – | – | · | · | · | · | ·
Cn1c(=O)cc(Nc2ccccc2)[nH]c1=O | ? | – | · | · | · | · | ·
COC(=O)c1c(N)n(-c2cc(OC)cc(OC)c2)c2nc3ccccc3nc12 | · | · | · | · | · | – | ·
COc1ccc(-c2[nH]ncc2CN2CCCCCCC2)c(OC)c1 | – | – | – | – | – | – | ·
SMILES | RanGTP-Impb inh | PHOSPHO1 inh | Runt-SMMHC FRET | Efa HMGR inh | Runt-CBFb FRET | Wee1 degr inh | YIC FRET counter
O=C(COCc1cc(-c2ccc3c(c2)OCO3)on1)Nc1cccnc1Cl | – | – | · | · | · | · | ·
Cn1c2ccccc2c(=O)c2ccc(F)cc21 | 35 | – | · | · | · | · | 15
CCc1c(C)c2cc(Cl)c(O)c(CN(CC)CC)c2oc1=O | 26 | – | 65 | – | 95 | – | 27
CC1(C)CN(C(=S)Nc2ccc(F)cc2F)C1=O | – | – | · | · | · | · | ·
NC(=O)CSc1nnc(-c2cc3ccccc3o2)n1Cc1ccccc1 | – | – | – | – | – | – | ·
O=C(Nc1cccc([N+](=O)[O-])c1)c1ccccc1 | – | – | – | · | – | – | ·
CN1CCN(C(=O)c2cc3nc(-c4ccccc4)cc(C(F)(F)F)n3n2)CC1 | 22 | – | – | – | – | – | –
COC(=O)C1=CN(c2ccc(OC)cc2)C=C(C(=O)OC)C1c1cccc(F)c1 | 17 | – | · | · | · | · | 7.5
Cc1ccccc1N1CC(=O)N(c2ccccc2C)CC1=O | – | – | – | – | – | – | ·
COc1ccccc1NC(=O)CN1CCN(CC(=O)Nc2ccc(C)c(F)c2)CC1 | 27 | – | · | · | · | · | –
CCN(CC)Cc1c(O)c(Cl)cc2c3c(c(=O)oc12)CCCC3 | 48 | – | – | – | 107 | – | 23
COCCNC(=O)c1cnn2c(C(F)F)cc(-c3ccc(C)cc3)nc12 | 18 | – | – | – | – | – | 42
Cc1cc(C)n2nc(CC(=O)NNC(=O)c3ccccc3Cl)nc2n1 | – | – | · | · | · | · | ·
CCCCN(C1CCS(=O)(=O)C1)S(=O)(=O)c1ccc(OC)c(OC)c1 (centres undefined) | – | · | · | · | · | · | ·
Cc1cc(S(=O)(=O)N2CCCC2)ccc1OCC(=O)Nc1ccccc1 | – | – | · | · | · | · | ·
Brc1ccccc1C1=Nn2c(nnc2-c2ccco2)SC1 | – | – | – | · | – | – | ·
COc1ccc(C2CC(=O)Nc3ccccc3S2(=O)=O)cc1OC (centres undefined) | · | – | – | – | – | – | ·
CC1=Nc2ccccc2/C1=C\c1nc(-c2ccc(F)cc2)oc1O | 22 | – | – | – | – | – | –
Oc1nc(Nc2ccc(F)cc2)sc1/C=C1\C=Nc2ccccc21 | 19 | – | – | · | – | – | –
COCCOn1c(SCCOC)nc2ccccc2c1=O | – | – | – | · | – | – | ·
COc1ccc(NC(=O)c2ccc3snnc3c2)cc1 | 96 | – | – | – | – | – | –
Cc1ccc(NC(=O)C2CCCN(S(=O)(=O)c3ccc(-n4cnnn4)cc3)C2)cc1 (centres undefined) | – | – | · | · | · | · | ·
O=c1cc(N2CCCCCC2)[nH]c(=O)n1-c1ccccc1Cl | · | – | – | – | – | – | ·
CS(=O)(=O)Cc1ccc(C(=O)Nc2cccc(-c3nc4ccccc4[nH]3)c2)cc1 | – | – | · | · | · | · | ·
CCCCn1c(N)c(N(CC(C)C)C(=O)COC(=O)Cc2cccc(OC)c2)c(=O)[nH]c1=O | – | · | · | · | · | · | ·
Cn1nnnc1NCc1ccccc1F | – | – | · | · | · | · | ·
Cc1cccc(/C=N/c2sc3c(c2C#N)CCN(Cc2ccccc2)C3)c1O | 36 | – | 126 | – | – | – | –
COC(=O)C1=CN(Cc2ccc(OC)c(OC)c2)C=C(C(=O)OC)C1c1ccccc1F | 28 | – | · | · | · | · | 11
COCCNC(=S)N(CCO)Cc1cc2cc3c(cc2[nH]c1=O)OCCO3 | – | – | · | · | · | · | ·
Cc1n[nH]c(=S)n(/N=C/c2cccc([N+](=O)[O-])c2)c1=O | – | – | – | · | – | – | ·
